Experimental data of several laboratories.
Each line is one published result; the experiments were not run side by side.
Effect on: metabolic stability

`C[C@]12CC[C@H]3[C@@H](CCC4=CC(=O)CC[C@@]43C)[C@@H]1CC[C@@H]2O` has a half-life of 14.9 min (human, liver microsomes; 1 µM).
For `CN(C)CCc1c[nH]c2ccccc12`, the half-life was 98.9 min (human, hepatocytes; 0.6 µM).
`C=C1NC(=O)[C@H](C)N(O)C(=O)[C@H]([C@@H](O)C(N)=O)N(C)C(=O)[C@H](C)OC(=O)[C@@H]2C[C@H](C)CN2C1=O` gave a half-life of greater than 120 min (human, liver microsomes).
For `Cc1cc(C)nc(Nc2ncc(C(=O)NCCc3c(C)[nH]c4ccccc34)cn2)c1`, the half-life was 28 min (human, liver microsomes; 1 µM).
For `Cc1cnc(Nc2ccc(C(=O)NC3CCN(C(=O)COCCOCCOCC(=O)N4CCC(NC(=O)c5ccc(Nc6ncc(C)c(Nc7ccc(Cl)c(NS(=O)(=O)C(C)(C)C)c7)n6)cc5F)CC4)CC3)c(F)c2)nc1Nc1ccc(Cl)c(NS(=O)(=O)C(C)(C)C)c1`, the half-life was 3.6 min (human, liver microsomes).
`O=c1c2ccccc2sn1Cc1ccc(Cl)cc1` has a half-life of 300 min (human, liver microsomes).
`CCCCCn1cc(C(=O)Nc2cccc3ccccc23)c2ccccc21` has a half-life of 2.3 min (male human, liver microsomes; 1 µM, pH 7.4).
`N=c1c2c(-c3ccccc3)c(-c3ccccc3)n(Cc3ccccc3)c2ncn1[C@H]1CC[C@H](O)CC1` gave a half-life of greater than 120 min (human, liver S9; 1 µM).
The half-life of `C#Cc1ccc2c(c1)C(c1ccccn1)=NCc1c(-c3cnco3)ncn1-2` is reported as 1500 min (human, liver microsomes).
`Cc1nc2c(=O)n(C)c(=O)nc-2n(C)n1` has a half-life of greater than 186 min (human, liver microsomes).
The half-life of `O=C(c1cc(-n2sc3ncccc3c2=O)ccc1Cl)N1CCOCC1` is reported as greater than 120 min (human, liver microsomes).
`NCCc1c[nH]c2ccc(O)cc12` has a half-life of 33 min (human, hepatocytes; 5 µM).
`CC(C)NCC(O)COc1cccc2ccccc12` (stereo not shown) has a half-life of greater than 40 min (human, liver microsomes; 2 µM).
`CCCCCCCCCCCCCCCCCCCCOP(=O)(O)CO[C@H](C)Cn1cnc2c(N)ncnc21.N` has a half-life of 49 min (human, liver microsomes; 3 µM, 30 min, pH 7.4).
`CN1CCCCC1Cn1cc(C(=O)c2cc([N+](=O)[O-])ccc2I)c2ccccc21` (racemic) has a half-life of 5.9 min (human, liver microsomes).
With `CCCCCn1nc(C(=O)Nc2cccc3ccccc23)c2ccccc21` the half-life was 1.7 min (male human, liver microsomes; 1 µM, pH 7.4).
